Data: the EternaBench riboswitch data

Tested on: MS2 coat protein
Experiment: apparent Kd, MS2 coat protein; higher = weaker binding; RNA-MaP array; tryptophan 2.4 mM where present
Summary of the method: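 Stalled E. coli RNA polymerase produced the designs on Illumina sequencing-chip clusters. SNAP-549-labelled MS2 coat protein was added from 0.7 or 1.5 nM, doubling to 3 µM, without and then with constant ligand, in 100 mM Tris-HCl pH 7.5, 80 mM KCl, 4 mM MgCl2, BSA, DTT, yeast tRNA and Tween-20. The apparent Kd is the median of filtered per-cluster fits of green signal normalised to red-channel RNA signal and control-cluster median Fmax.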

[1] = designed as: ON switch for tryptophan, no ligand
[2] = ligand present: tryptophan, designed as: ON switch for tryptophan
[3] = designed as: OFF switch for tryptophan, no ligand
[4] = ligand present: tryptophan, designed as: OFF switch for tryptophan

Sequence | apparent Kd [1] | apparent Kd [2] | apparent Kd [3] | apparent Kd [4]
ACGUUGUAGUCGGCCGCCACUGUUUUCAUGUUCAACAUGAGGAUCACCCAUGUACCUUUUUUUAUCAGGACCGGGACGUAUUCGA | 93.2 nM | 40.7 nM | – | –
ACGCCCGCCUCACAUGAGGAUCACCCAUGUCGAGGACCGGUACGGCCGCCACUCGUCGUCGGUAAUACGGGCGUUGAAUAAUAUA | – | – | 11.5 nM | 49.7 nM
GGGUCAGGCGCGGCCGCCACUGCGGUGAUGUGACAUGAGGAUCACCCAUGUUGUCAUGUGGCACAUAGGACCGGGCGCCUGGCCC | – | – | 29.2 nM | 31.6 nM
AGCAACAAGUCGGCCGCCACUCAAUAAACAUGAGGAUCACCCAUGUAAAUAACAUGAUAAUAAUAGAGGACCGGGACAGUUGCAU | 14.4 nM | 13 nM | – | –
GGCACAUAGUCGGCCGCCACUAGGGUGUAGUGGAAUAACAUGAGGAUCACCCAUGUAUUUGGGACUAGGACCGGGACUAUGUGCC | – | – | 25.2 nM | 20 nM
GAGCGCGUGGACUGGCGUGCUCCGCUCCGUCGAGGACCGGUACGGCCGCCACUCGACAUGAGGAUCACCCAUGUGUGCGCUCGCG | – | – | 51.5 nM | 96.3 nM
AGAUUCGACACGGCCGCCACUCGUGACGGAUUUCCGAGUGUCGAACAUGAGGAUCACCCAUGUCCGAGGACCGGGUGUUGAGUCU | – | – | 34.1 nM | 522 nM
GGUUACUCUACGGCCGCCACUGUAAAGUAAAUAUUAAUGUACAUGACAUGAGGAUCACCCAUGUACAGGACCGGGUAGUGUAACC | 42.8 nM | 18.5 nM | – | –
GGGACUAGAUCGGCCGCCACUGAUGGGACAUGAGGAUCACCCAUGUACGAAGUGAUCCAAUAAAUCAGGACCGGGAUCACUUGUA | – | – | 125 nM | 225 nM
UGCAUUAUACAUGGAUCACCCAUGUAGACACGAGGACCGGUACGGCCGCCACUCGGAAGAGGAAACAUGAGGAUCACCCAUGUGA | 78.5 nM | 78.2 nM | – | –
GCAUCCUAGUCGGCCGCCACUGCAACAUGAGGAUCACCCAUGUCAGGCCUCAUGUGUCCUGGUAGCAGGACCGGGACUAGGAUGC | 36.8 nM | 29.2 nM | – | –
GGCCCGGACUUGGAAUGGGUGUUUCCCUCACGAGGACCGGUACGGCCGCCACUCGAAGACAUGAGGAUCACCCAUGUAGUCGACA | – | – | 44.9 nM | 12.5 nM
AAUAAUAAGAAUAACGUACCAGGUGAUCAACGAGGACCGGUACGGCCGCCACUCGAAACAUGAGGAUCACCCAUGUAAUAACAAU | – | – | 83.4 nM | 58.3 nM
AGCGCGGUGAUGGUAGCCGGACGCUAGGUACGAGGACCGGUACGGCCGCCACUCGGAGUCCUACGACAUGAGGAUCACCCAUGUA | 99.3 nM | 46.8 nM | – | –
UUCACAUGGUAUGAAUAUACAUACAAGAAACGAGGACCGGUACGGCCGCCACUCGUGCCGGAAACAUGAGGAUCACCCAUGUGUU | – | – | 37 nM | 45.4 nM
AAUAAACAUGAGGAUCACCCAUGUAGGGUGCGAGGACCGGUACGGCCGCCACUCGGGUGAAAACAUGAGGAUCACCCAUGUAAAA | – | – | 200 nM | 363 nM
CUACAUUUGUAGAAACCGGUCAACAAUAAUCGAGGACCGGUACGGCCGCCACUCGAUGUAAAAUAAACAUGAGGAUCACCCAUGU | 18.1 nM | 19.3 nM | – | –
UACUUGCUGACGGCCGCCACUAGAACAUGAGGAUCACCCAUGUACCUGGUCCUUCAUGGGUGGACUAGGACCGGGUCAGCAAGAU | – | – | 339 nM | 549 nM
UAGUCCGCGACGGCCGCCACUCGCUGAUGCACAUGUGUCCGGGACAUGAGGAUCACCCAUGUUUCGAGGACCGGGUCGAUCCUAA | 78.2 nM | 57 nM | – | –
GGUUACUCUACGGCCGCCACUGAUUAUUUAUAGUCCUGUACAUAAACAUGAGGAUCACCCAUGUACAGGACCGGGUAGUGUAACC | 34.9 nM | 35.6 nM | – | –
GGCACAUAGUCGGCCGCCACUACUAACACCUCAGACAACAUGAGGAUCACCCAUGUUCCAGAGUGUAGGACCGGGACUAUGUGCC | 11.6 nM | 10.5 nM | – | –
GCAUCCUAGUCGGCCGCCACUGACAUGAGGAUCACCCAUGUACAUGAGGAUCACCCAUGUUGUAACAGGACCGGGACUAGGAUGC | 99.7 nM | 49.5 nM | – | –
GUUGGAUACUCGGCCGCCACUGAGAGAGUCAUGUGAACAUGAGGAUCACCCAUGUAAUAUAUAUACAGGACCGGGAGUGUUGUAA | – | – | 21.6 nM | 16.8 nM

Sequence | apparent Kd [1] | apparent Kd [2] | apparent Kd [3] | apparent Kd [4]
GUCGGUACGUCGGCAAAGCCGAUGUGCCAGCGAGGACCGGUACGGCCGCCACUCGUACAUGAGGAUCACCCAUGUCCGGUCCGGC | 69.2 nM | 70.7 nM | – | –
UAAACUACACAUGAGGAUCACCCAUGUGGCCGAGGACCGGUACGGCCGCCACUCGUGUGUUAAUAAAAGAACUGCAAGGUUCUGU | 350 nM | 84 nM | – | –
AUUCAUGGAAACAUGACAUACAUAACCGGUCGAGGACCGGUACGGCCGCCACUCGUUUGGAGGCACAUGAGGAUCACCCAUGUUA | 23.7 nM | 24.5 nM | – | –
GCUAGGUCAUCGGCCGCCACUAACGAUGGCUCCAACAUGAGGAUCACCCAUGUGCCACAUGCGCAUAGGACCGGGAUGACCUAGC | 13 nM | 10.5 nM | – | –
UAAUCCGGUCCUCGAUAAUCCUCAUGUAAACGAGGACCGGUACGGCCGCCACUCGAUAACAUGAGGAUCACCCAUGUAAUAAUAA | – | – | 89.5 nM | 46.5 nM
GCAUCCUAGUCGGCCGCCACUGCAACAUGAGGAUCACCCAUGUCUGCAUCUUCAUGAUGCAGUAGCAGGACCGGGACUAGGAUGC | 185 nM | 20.2 nM | – | –
UAUUAUCAGUCGGCCGCCACUGACACAUGAGGAUCACCCAUGUAAUUUGGGUUAUAUAUAAAUUACAGGACCGGGACAAAGGCUA | – | – | 358 nM | 295 nM
AUACAUGAGGAUCACCCAUGUGAUGGCCGGCGAGGACCGGUACGGCCGCCACUCGUGAUCCGUCCUGAAAGCAAAGCUCCCAGCA | 55.2 nM | 122 nM | – | –
UUAUAUACUACGGCCGCCACUGAACAUGAGGAUCACCCAUGUAAUGUUCAGACGUCUUUAGACGACAGGACCGGGUAGAAUUAAA | 119 nM | 109 nM | – | –
AGAUUCGACACGGCCGCCACUUUCAGUGGCUGGUGUCAUGGUGCACAUGAGGAUCACCCAUGUGGAAGGACCGGGUGUUGAGUCU | – | – | 12.2 nM | 58.4 nM
AUAAUUGGGUUAAUUAGUUUUAGGUCCAGUCGAGGACCGGUACGGCCGCCACUCGUUCCGAGAUACAUGAGGAUCACCCAUGUUA | – | – | 32.9 nM | 34.1 nM
AGCACAUGAGGAUCACCCAUGUGUCGGUACCGAGGACCGGUACGGCCGCCACUCGCAGGACAUGAGGAUCACCCAUGUGCCGCCG | 25.1 nM | 25.4 nM | – | –
UAAUGCAGGUCGGCCGCCACUACAAACAUGAGGAUCACCCAUGUAGUUACUGGGUGAAGUGGCAGUAGGACCGGGACCUGCAUAA | 289 nM | 342 nM | – | –
AAUCAUGGAAACAUGACAUGAGGAUUACUCCGAGGACCGGUACGGCCGCCACUCGCGAGGAGGCGGACAUGAGGAUCACCCAUGU | 185 nM | 40.2 nM | – | –
GACGCAUGAGUUGUAAAAGCUCAUGGGUCGCGAGGACCGGUACGGCCGCCACUCGGCUGUACAUGAGGAUCACCCAUGUCAGGGU | 275 nM | 580 nM | – | –
UCGGGCAUAGCGGCCGCCACUGUUUGGCGUGCGGAUGACGGAACAUGAGGAUCACCCAUGUUGUUUAGGACCGGGCUUGCGUCGU | – | – | 13.2 nM | 15.2 nM
UACAUGAGGAUCACCCAUGUCCCAUGUGAACGAGGACCGGUACGGCCGCCACUCGACCGAGGCGGCACAUGAGGAUCACCCGCAU | 736 nM | 1580 nM | – | –
AAUUAUCAGUCGGCCGCCACUGACACAUGAGGAUCACCCAUGUAAUAUGGGUAAAAUUAACUGAACAGGACCGGGACAAAUGCUA | 381 nM | 649 nM | – | –
AAUGUGAAGGCGGCCGCCACUGAUAAUAGACAUGAGGAUCACCCAUGUAUAAAUCCUCAAUAAGACAGGACCGGGCCAUCUACGU | – | – | 105 nM | 123 nM
CCAUAAGUACCGGUCCUCAGAUCCUCAUGACGAGGACCGGUACGGCCGCCACUCGAAACAUGAGGAUCACCCAUGUAAUAAUAUU | – | – | 27.9 nM | 21 nM
UAACAUGAGGAUCACCCAUGUAUACUAAGUCGAGGACCGGUACGGCCGCCACUCGAAAUUGAAGAAUUGGCGGUAAAUGUAAGUA | – | – | 12.2 nM | 12.5 nM
GAGUAGAGGACGGCCGCCACUAAACAUGAGGAUCACCCAUGUCGUGAUCCGUUACCUAGAGUAGAUAGGACCGGGUCAUAUAGUC | – | – | 26.4 nM | 21.3 nM
CGAGUAAGUUCAAUCGAAUAACGGUUUUCGCGAGGACCGGUACGGCCGCCACUCGUGUGAUAUCACACAUGAGGAUCACCCAUGU | 77.6 nM | 47.4 nM | – | –
